Data from ChEMBL document CHEMBL4689842, “EUbOPEN Chemogenomics Library wave 1” (2021).

System: HEK-293T
Test: Multiplex assay against HEK293T;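 on Population Tubulin-Different-Phenotype (%): share of the cells with healthy nuclei that show this phenotype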
Type: toxicity, cell-based
Details: human
Method in brief: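 Compound was added to live cells that had been stained at seeding with Hoechst33342, BioTracker Green Microtubule Cytoskeleton Dye, MitoTracker Red and Annexin V Alexa Fluor 680, and imaging followed on a CQ1 microscope at 37°C and 5% CO2. CellPathfinder machine-learning gating divided cells into Hoechst high-intensity objects or normal cells, normal cells into healthy, pyknosed or fragmented nuclei, and pyknosed cells into mitotic or apoptotic. Tubulin, mitochondrial-mass and membrane-permeability phenotypes are per cents of healthy-nucleus cells.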

[1] = 12 h, 1 µM, compound concentration 1 uM, replicate 1
[2] = 12 h, 1 µM, compound concentration 1 uM, replicate 2
[3] = 12 h, 10 µM, compound concentration 10 uM, replicate 1
[4] = 12 h, 10 µM, compound concentration 10 uM, replicate 2
[5] = 24 h, 1 µM, compound concentration 1 uM, replicate 1
[6] = 24 h, 1 µM, compound concentration 1 uM, replicate 2
[7] = 24 h, 10 µM, compound concentration 10 uM, replicate 1
[8] = 24 h, 10 µM, compound concentration 10 uM, replicate 2
[9] = 48 h, 1 µM, compound concentration 1 uM, replicate 1
[10] = 48 h, 1 µM, compound concentration 1 uM, replicate 2
[11] = 48 h, 10 µM, compound concentration 10 uM, replicate 1
[12] = 48 h, 10 µM, compound concentration 10 uM, replicate 2

## Nc1ccc(C(=O)Nc2cccc(-c3nc(N4CCOCC4)c4oc5ncccc5c4n3)c2)cn1
[1]
  Population Apoptotic (%): 66%
  Population Fragmented Nuclei (%): 24%
  Population Healthy Nuclei (%): 15%
  Population Hoechst High Intensity Objects (%): 19%
  Population Mitochondria Different-Phenotype (%): 94%
  Population Mitotic Cells (%): 33%
  Population Normal (%): 80%
  Population Pyknosed Nuclei (%): 60%
  Population Tubulin-Different-Phenotype (%): 94%
[2]
  Population Apoptotic (%): 34%
  Population Fragmented Nuclei (%): 8%
  Population Healthy Nuclei (%): 10%
  Population Hoechst High Intensity Objects (%): 8%
  Population Mitochondria Different-Phenotype (%): 46%
  Population Mitotic Cells (%): 65%
  Population Normal (%): 91%
  Population Pyknosed Nuclei (%): 81%
  Population Tubulin-Different-Phenotype (%): 80%
  Total Cell Count: 149
[3]
  Population Apoptotic (%): 83%
  Population Fragmented Nuclei (%): 44%
  Population Healthy Nuclei (%): 5%
  Population Hoechst High Intensity Objects (%): 25%
  Population Mitochondria Different-Phenotype (%): 100%
  Population Mitotic Cells (%): 16%
  Population Normal (%): 74%
  Population Pyknosed Nuclei (%): 49%
  Population Tubulin-Different-Phenotype (%): 76%
  Total Cell Count: 385
[4]
  Population Apoptotic (%): 53%
  Population Fragmented Nuclei (%): 15%
  Population Healthy Nuclei (%): 13%
  Population Hoechst High Intensity Objects (%): 8%
  Population Mitochondria Different-Phenotype (%): 75%
  Population Mitotic Cells (%): 46%
  Population Normal (%): 91%
  Population Pyknosed Nuclei (%): 70%
  Population Tubulin-Different-Phenotype (%): 70%
  Total Cell Count: 330
[5]
  Population Apoptotic (%): 64%
  Population Fragmented Nuclei (%): 22%
  Population Healthy Nuclei (%): 17%
  Population Hoechst High Intensity Objects (%): 19%
  Population Mitochondria Different-Phenotype (%): 95%
  Population Mitotic Cells (%): 35%
  Population Normal (%): 80%
  Population Pyknosed Nuclei (%): 59%
  Population Tubulin-Different-Phenotype (%): 90%
  Total Cell Count: 147
[6]
  Population Apoptotic (%): 40%
  Population Fragmented Nuclei (%): 3%
  Population Healthy Nuclei (%): 37%
  Population Hoechst High Intensity Objects (%): 8%
  Population Mitochondria Different-Phenotype (%): 68%
  Population Mitotic Cells (%): 59%
  Population Normal (%): 91%
  Population Pyknosed Nuclei (%): 58%
  Population Tubulin-Different-Phenotype (%): 96%
  Total Cell Count: 171
[7]
  Population Apoptotic (%): 80%
  Population Fragmented Nuclei (%): 45%
  Population Healthy Nuclei (%): 7%
  Population Hoechst High Intensity Objects (%): 21%
  Population Mitochondria Different-Phenotype (%): 100%
  Population Mitotic Cells (%): 19%
  Population Normal (%): 78%
  Population Pyknosed Nuclei (%): 47%
  Population Tubulin-Different-Phenotype (%): 79%
  Total Cell Count: 389
[8]
  Population Apoptotic (%): 67%
  Population Fragmented Nuclei (%): 15%
  Population Healthy Nuclei (%): 15%
  Population Hoechst High Intensity Objects (%): 8%
  Population Mitochondria Different-Phenotype (%): 81%
  Population Mitotic Cells (%): 32%
  Population Normal (%): 91%
  Population Pyknosed Nuclei (%): 69%
  Population Tubulin-Different-Phenotype (%): 50%
  Total Cell Count: 315
[9]
  Population Apoptotic (%): 67%
  Population Fragmented Nuclei (%): 27%
  Population Healthy Nuclei (%): 31%
  Population Hoechst High Intensity Objects (%): 20%
  Population Mitochondria Different-Phenotype (%): 82%
  Population Mitotic Cells (%): 32%
  Population Normal (%): 79%
  Population Pyknosed Nuclei (%): 40%
  Population Tubulin-Different-Phenotype (%): 86%
  Total Cell Count: 183
[10]
  Population Apoptotic (%): 61%
  Population Fragmented Nuclei (%): 6%
  Population Healthy Nuclei (%): 55%
  Population Hoechst High Intensity Objects (%): 8%
  Population Mitochondria Different-Phenotype (%): 49%
  Population Mitotic Cells (%): 38%
  Population Normal (%): 91%
  Population Pyknosed Nuclei (%): 38%
  Population Tubulin-Different-Phenotype (%): 92%
  Total Cell Count: 187
[11]
  Population Apoptotic (%): 75%
  Population Fragmented Nuclei (%): 51%
  Population Healthy Nuclei (%): 10%
  Population Hoechst High Intensity Objects (%): 28%
  Population Mitochondria Different-Phenotype (%): 97%
  Population Mitotic Cells (%): 24%
  Population Normal (%): 71%
  Population Pyknosed Nuclei (%): 38%
  Population Tubulin-Different-Phenotype (%): 60%
  Total Cell Count: 484
[12]
  Population Apoptotic (%): 73%
  Population Fragmented Nuclei (%): 17%
  Population Healthy Nuclei (%): 18%
  Population Hoechst High Intensity Objects (%): 8%
  Population Mitochondria Different-Phenotype (%): 84%
  Population Mitotic Cells (%): 26%
  Population Normal (%): 91%
  Population Pyknosed Nuclei (%): 64%
  Population Tubulin-Different-Phenotype (%): 55%
  Total Cell Count: 304
